In ChEMBL document CHEMBL1143238, “Oxazaborolidine derivatives inducing autoinducer-2 signal transduction in Vibrio harveyi” (2008):
Converted amounts (≈) assume the structure as drawn. The source made the active and inactive calls. The calls are words filed in the database; no cut-off is given here.

What was measured:
Vibrio harveyi [1] = assay: Antibacterial activity against Vibrio harveyi MM77 mutant after 18 hrs; format: functional
Method in brief: (§1)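 Strains were grown aerobically at 30 °C with shaking in AB medium. Growth was read as OD595 after 18 h incubation. Each experiment was run in triplicate and repeated three times.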

Vibrio harveyi [2] = assay: Antibacterial activity against Vibrio harveyi BB886 mutant after 18 hrs; format: functional; method in brief: as §1
Vibrio harveyi [3] = assay: Antibacterial activity against Vibrio harveyi BB170 mutant after 18 hrs; format: functional; method in brief: as §1
Vibrio harveyi [4] = assay: Induction of bioluminescence in Vibrio harveyi BB170 mutant (sensor 1-, sensor 2+) at 600 uM; format: functional, organism-based
Method in brief: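 Strain was grown in AB medium at 30 °C with shaking to 1.5–2.5 · 10^9 CFU/ml (15–16 h), then diluted 1:5000 or 1:10,000 into fresh AB medium containing compound. Incubation was at 30 °C for about 7 h with luminescence monitoring. Light was normalized to CFU or OD595. Fold induction over endogenous luminescence was taken at the minimum-luminescence point (3–4 h). Negative control was fresh AB medium; positive control was 10% v/v BB152 spent medium.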

| Structure (SMILES) | MIC (Vibrio harveyi [1]) | MIC (Vibrio harveyi [2]) | MIC (Vibrio harveyi [3]) | Activity (Vibrio harveyi [4]) |
| --- | --- | --- | --- | --- |
| CCCCB1O[C@H](c2ccccc2)[C@H](C)N1C | 10 mM (≈ 2310 µg/mL) | 10 mM (≈ 2310 µg/mL) |  |  |
| C[C@H]1NB(c2ccccc2)O[C@@H]1c1ccccc1 | 10 mM (≈ 2370 µg/mL) | 10 mM (≈ 2370 µg/mL) | 10 mM (≈ 2370 µg/mL) |  |
| C[C@H]1[C@@H](c2ccccc2)OB(c2ccccc2)N1C |  |  |  | Active |
| CC1(C)COB(c2ccccc2)N1 | 10 mM (≈ 1750 µg/mL) | 5 mM (≈ 875 µg/mL) |  |  |
